Data taken from ChEMBL document CHEMBL4825754, “Antiviral evaluation of hydroxyethylamine analogs: Inhibitors of SARS-CoV-2 main protease (3CLpro), a virtual screening and simulation approach” (Bioorg Med Chem, 2021).
pIC50: −log10 of the molar value.

Experiments:
Vero C1008 [1] = experiment: Cytotoxicity against African green monkey Vero E6 cells assessed as effect on nuclei count; assay type: cell-based; conditions: chlorocebus sabaeus
[2] = biological target: Replicase polyprotein 1ab (Severe acute respiratory syndrome coronavirus 2) (UniProt P0DTD1); experiment: Inhibition of SARS-CoV-2 3CLpro using TVLQ-AMC probe as substrate at 50 uM preincubated with enzyme for 5 mins followed by substrate addition and measured after 3 hrs for every 15 mins for 1 hr by FRET assay; conditions: time 245.0 min
How it was run: (§1)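 3CLpro (0.4 µM final) preincubated 5 min at room temperature with compound in Tris-HCl pH 7.3, 1 mM EDTA. TVLQ-AMC added to 40 µM final. Fluorescence (ex 364/em 440 nm) read every 15 min for 1 h and at 3 h, in triplicate. Values normalized to the mean 3 h no-inhibitor control set as 100.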

[3] = biological target: Replicase polyprotein 1ab (Severe acute respiratory syndrome coronavirus 2) (UniProt P0DTD1); experiment: Inhibition of SARS-CoV-2 3CLpro using TVLQ-AMC probe as substrate at 10 uM preincubated with enzyme for 5 mins followed by substrate addition and measured after 3 hrs for every 15 mins for 1 hr by FRET assay; conditions: time 245.0 min; how it was run: as §1
SARS-CoV-2 [4] = experiment: Antiviral activity against SARS-CoV-2 infected in African green monkey Vero E6 cells assessed as inhibition of viral spread cells preincubated with compound for 1 hr followed by viral infection for 1 hr and later washed with PBS followed by re-incubated with compound for 48 hrs; assay type: functional, organism-based, Severe acute respiratory syndrome coronavirus 2
Vero C1008 [5] = experiment: Cytotoxicity against African green monkey Vero E6 cells assessed as reduction in cell survival at 50 uM; assay type: cell-based; conditions: chlorocebus sabaeus, vero c1008, 50 µM
SARS-CoV-2 [6] = experiment: Antiviral activity against SARS-CoV-2 infected in African green monkey Vero E6 cells assessed as inhibition of viral entry cells preincubated with compound for 1 hr followed by viral infection for 1 hr and later washed with PBS followed by re-incubated with compound for 24 hrs; assay type: functional, organism-based, Severe acute respiratory syndrome coronavirus 2
[7] = Severe acute respiratory syndrome coronavirus 2, Vero C1008

`CC(C)(C)OC(=O)NC(Cc1ccccc1)C(=O)N[C@@H](Cc1ccccc1)[C@@H](O)CN1CCN(Cc2ccc(C(F)(F)F)cc2)CC1` (some centres undefined) was tested, and the Activity (Vero C1008 [1]) was “Non-Toxic”, the inhibition [2] was 12% and the inhibition [3] was 5%. For the same compound, the pIC50 (SARS-CoV-2 [4]; [7]) was 4.90.
For IVERMECTIN [listing 1 of 2 here], the Activity (Vero C1008 [5]) was “Toxic”, the pIC50 (SARS-CoV-2 [6]; vero e6) was 5.57 and the pIC50 (SARS-CoV-2 [4]; vero e6) was 5.22.
For IVERMECTIN [listing 2 of 2 here], the inhibition [2] was 90% and the inhibition [3] was 85%.
With `CC(C)(C)OC(=O)N[C@@H](Cc1ccccc1)[C@@H](O)CN1CCC(N2CCCCC2)CC1` the pIC50 (SARS-CoV-2 [6]; [7]) was 5.20, the Activity (Vero C1008 [1]) was “Non-Toxic” and the inhibition [2] was 12%. For the same compound, the inhibition [3] was 5% and the pIC50 (SARS-CoV-2 [4]; [7]) was 5.00.
In the case of `Cc1ccc2c(c1)C(=O)N([C@H](Cc1ccccc1)C(=O)N[C@@H](Cc1ccccc1)[C@@H](O)CN1CCN(C[C@H](O)[C@H](Cc3ccccc3)NC(=O)[C@@H](Cc3ccccc3)N3C(=O)c4ccc(C)cc4C3=O)CC1)C2=O`, the pIC50 (SARS-CoV-2 [6]; [7]) was 4.96, the Activity (Vero C1008 [1]) was “Non-Toxic” and the inhibition [2] was 12%. It also gave an inhibition [3] of 5% and a pIC50 (SARS-CoV-2 [4]; [7]) of 4.83.
